# Screens from PubChem.
# PP5 inh: blocks human protein phosphatase 5 activity; purified PP5c, OMFP substrate fluorescence; P53041; inhibition, % at 6.7 µM; 0.18% of 320,000 active;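 active = inhibition above the campaign's mean inhibition across all tested compounds plus 3 SD, cut at about 9.5% in these data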;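 also: 0% = DMSO only and 100% = 100 µM cantharidin control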
# ARFGAP1 inh: rat ARFGAP1 inhibition; Q62848; Arfgap1-stimulated ARF1 GTP hydrolysis, GDP FP detection; inhibition, % at 16.5 µM; 0.26% of 360,000 active; AID 651572;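 active = inhibition above a per-plate limit, mean inhibition of low control wells plus 3 SD, cut at about 25% in these data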;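 also: 0% = DMSO wells with enzyme and 100% = wells lacking Arfgap1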
#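 material = rat Arfgap1 catalytic domain, aa 1-136 | also added = human ARF1(Δ1-17)-GTP substrate | compound dosing = one concentration, 16.5 µM, DMSO 1.26% | times = GTP hydrolysis reaction 2 h at 25 °C | measured by = FP, GDP Alexa 633 tracer displaced from anti-GDP antibody, 620/688 nm | evaluation = percent inhibition of Arfgap1-stimulated GTP hydrolysis | replication = single well per compound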
# PKD1 inh: PKD1 (human) kinase inhibition | 0.056% of 200,000 active | inhibition, % (test concentration not listed) | AID 797 | PKD1 kinase fluorescence polarization assay; in the data active = inhibition above about 50%
# ASAP1 inh: inhibitors of human ASAP1 ArfGAP activity; ASAP1-stimulated ARF1 GTP hydrolysis, GDP FP detection; inhibition, % at 16.5 µM; 0.19% of 360,000 active; AID 624377; in the data active = inhibition above about 25%;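 also: 0% = vehicle with enzyme and substrate and 100% = no enzyme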
# Target sequence (Q9ULH1 325-724 limits assumed): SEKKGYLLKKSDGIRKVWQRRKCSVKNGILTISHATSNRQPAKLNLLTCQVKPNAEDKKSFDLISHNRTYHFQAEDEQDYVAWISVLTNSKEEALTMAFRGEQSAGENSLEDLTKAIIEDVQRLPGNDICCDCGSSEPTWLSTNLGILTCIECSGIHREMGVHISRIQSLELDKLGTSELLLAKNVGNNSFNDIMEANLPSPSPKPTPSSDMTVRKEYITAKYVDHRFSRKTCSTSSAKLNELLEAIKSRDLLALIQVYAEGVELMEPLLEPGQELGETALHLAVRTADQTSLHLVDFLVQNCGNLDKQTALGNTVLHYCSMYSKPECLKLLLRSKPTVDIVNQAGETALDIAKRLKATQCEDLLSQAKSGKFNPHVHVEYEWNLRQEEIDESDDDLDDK
# ASAP1 inh confirm: ASAP1 inhibition confirmed | shares compounds with ASAP1 inh | ASAP1-stimulated Arf1 GTPase, GDP fluorescence polarization | inhibition, % at 16.5 µM | 37% of 620 active | AID 624431;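 active = mean inhibition over triplicates exceeds the hit threshold derived for the earlier primary screening run, cut at about 25% in these data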
# ARFGAP1 inh conf: confirmation of rat ARFGAP1 inhibitors; shares compounds with ARFGAP1 inh; ARFGAP1-stimulated ARF1 GTP hydrolysis, GDP tracer FP; inhibition, % at 16.5 µM; 30% of 890 active; AID 651608;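 active = average inhibition over triplicates above the hit cutoff set in the earlier primary screen, cut at about 25% in these data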;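 also: 0% = Arfgap1 plus ARF1-GTP with DMSO and 100% = wells lacking Arfgap1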
# The depositor's hits bear a star; . = no result shown. Rows were chosen to be rich in hits. Some 0.54% of all compounds tested hit in one or more screens of this group.
SMILES,PP5 inh,ARFGAP1 inh,PKD1 inh,ASAP1 inh,ARFGAP1 inh conf,others
CCOP(=O)(OCC)C(O)c1cccc([N+](=O)[O-])c1 (centres undefined),0,26*,-6,11,-1,
C[C@@H]1CN([C@H](C)CO)C(=O)CCCn2nncc2CO[C@H]1CN(C)C(=O)Oc1ccc2ccccc2c1,.,1,.,-1,.,
CCC(C)C1NC(=O)C(NC(=O)C(CC(C)C)N(C)C(=O)C2CCCN2C(=O)C(C)O)C(C)OC(=O)C(Cc2ccc(OC)cc2)N(C)C(=O)C2CCCN2C(=O)C(CC(C)C)NC(=O)[C@H](C)C(=O)[C@H](C(C)C)OC(=O)CC1O (some centres undefined),.,5,.,27*,.,ASAP1 inh confirm=3
COC(=O)c1nc(-c2ccc3c(n2)C(=O)C(N)=C(OC)C3=O)c(N)c(-c2ccc(OC)c(OC)c2O)c1C,8,0,.,31*,.,
CN(C)c1ccc(/C=C/c2cc[n+](C)c3ccccc23)cc1,.,37*,-9,44*,49*,ASAP1 inh confirm=51*
COc1ccc(NC(=S)N2Cc3ccccc3-n3nncc3C2)c(OC)c1,.,-3,.,2,.,
O=C(NCC1=C(c2cccc3ccccc23)C[C@@H]2CC[C@H]1N2Cc1ccco1)c1cccs1,.,-7,.,-3,.,
